≈ marks a conversion by molar mass, not a printed value. Where “and” joins values, the source holds several entries; their conditions need not be identical. Equal entries are not always repeated.
Columns and labels:
Vero [1] = experiment: Cytotoxicity of compound was determined by reduction in number of viable vero monolayer cells after treatment with 0.032 ug/mL for 4 days; type: functional, Chlorocebus sabaeus
How it was run: (§1)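 Vero monolayers in duplicate cultures, exposed to each drug concentration in medium at 37 °C in a CO2 incubator for 4 days. Viable cells counted by trypan blue exclusion, and % reduction calculated against untreated control cultures.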

Punta Toro virus [2] = experiment: Tested for inhibition of virus-induced cytopathogenic effect and cytotoxicity of compound against Punta toro virus with adames strain in vero cell; type: functional
Cytomegalovirus [3] = experiment: Log value for antiviral activity against Cytomegalovirus (AD169) from MRC5 diploid human embryonic lung cells at 32 ug/mL; type: functional
How it was run: (§2)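 CMV AD169 yield reduction in MRC5 cells. Subconfluent monolayers infected at MOI 0.2 PFU/cell for 1.5 h at 37 °C, rinsed, then fed drug in MEM + 2% FBS, in duplicate. Drug refed on day 3, cultures harvested on day 6 by freeze-thaw and pooled. Yield titrated by plaque assay under 0.25% agarose overlay for 5–6 days, then formalin-fixed and methylene blue-stained for plaque counts.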

Human alphaherpesvirus 3 [4] = experiment: Compound was tested for antiviral activity against Varicella-Zoster from human diploid foreskin cells in mono layer culture at 0.032 ug/ml; type: functional
How it was run: (§3)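 VZV isolate DM625 on Huf cells (human diploid foreskin monolayers). Inoculum was left on after 1 h adsorption at 37 °C. Drug overlay in MEM + 2% FBS without agarose, refed with fresh drug at 72 h, in 2% CO2. Cells fixed in 10% formalin and stained with methylene blue; plaques counted day 6. % plaque reduction versus untreated virus controls, triplicates.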

Cytomegalovirus [5] = experiment: Log value for antiviral activity against Cytomegalovirus (AD169) from MRC5 diploid human embryonic lung cells at 0.1 ug/mL; type: functional; how it was run: as §2
P388 [6] = experiment: Compound was tested for antitumor activity against P388 leukemia in mouse at dose 1 mg/kg administered intraperitoneally in experiment 1; type: functional; conditions: P388, ip, route intraperitoneal
How it was run: (§4)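 Mice bearing L1210, L1210/ara-C, P388 or P388/ara-C leukaemia. Tumour implanted at the site each line names: ip, sc or ic. Drug given ip in physiologic saline on a QD1-9 schedule, at several dose levels per experiment. Life-span runs ended on day 30. Read-out is median % increase in life span versus tumoured untreated controls, with long-term survivors included.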

Mus musculus [7] = experiment: Compound was tested for antitumor activity against human A549 lung tumor xenografts in athymic mice at dose 2 mg/kg administered subrenal capsule in experiment 2; type: functional
[8] = Ratio of minimum drug concentration to ID50 of the compound(Asibi strain); type: ADME; conditions: read-out: Therapeutic index
Cytomegalovirus [9] = experiment: Log value for antiviral activity against Cytomegalovirus (AD169) from MRC5 diploid human embryonic lung cells at 3.2 ug/mL; type: functional; how it was run: as §2
Human alphaherpesvirus 3 [10] = experiment: Compound was tested for antiviral activity against Varicella-Zoster from human diploid foreskin cells in mono layer culture at 100 ug/ml; type: functional; how it was run: as §3
M5076 [11] = experiment: Log cell kill at the end of treatment at dose 0.5 mg/kg administered intraperitoneally; type: functional, Mus musculus; conditions: route intraperitoneal
[12] = Ratio of minimum drug concentration to ID50 of the compound ([…] strain); type: ADME; conditions: read-out: Therapeutic index
M5076 [13] = experiment: Compound was tested for antitumor activity against M5076 leukemia in mouse at dose 0.5 mg/kg administered intraperitoneally in experiment 1; type: functional; conditions: M5076, ip, route intraperitoneal
How it was run: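 Mice bearing M5076 tumour. Drug given ip in physiologic saline, daily on days 1-13, at several dose levels. Experiment ended on day 30. Read-out is median % increase in life span versus untreated tumoured controls, with long-term survivors included.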

Human alphaherpesvirus 3 [14] = experiment: Compound was tested for antiviral activity against Varicella-Zoster from human diploid foreskin cells in mono layer culture at 1 ug/ml; type: functional; how it was run: as §3
L1210 [15] = experiment: Number of 60-day survivors out of 10 tested at dose 2.25 mg/kg administered intraperitoneally; type: functional, Mus musculus; conditions: route intraperitoneal
L1210 [16] = experiment: Compound was tested for antitumor activity against L1210 leukemia in mouse at dose 1 mg/kg administered subcutaneously in experiment 2; type: functional; conditions: L1210, sc, route subcutaneous; how it was run: as §4
Cytomegalovirus [17] = experiment: Log value for antiviral activity against Cytomegalovirus (AD169) from MRC5 diploid human embryonic lung cells at 1 ug/mL; type: functional; how it was run: as §2
L1210 [18] = experiment: Compound was tested for antitumor activity against L1210 leukemia in mouse at dose 2.25 mg/kg administered intraperitoneally in experiment 1; type: functional; conditions: L1210, ip, route intraperitoneal; how it was run: as §4
Mus musculus [19] = experiment: Compound was tested for antitumor activity against human A549 lung tumor xenografts in athymic mice at dose 1.5 mg/kg administered subrenal capsule in experiment 1; type: functional
L1210 [20] = experiment: Compound was tested for antitumor activity against L1210 leukemia in mouse at dose 1 mg/kg administered intraperitoneally in experiment 2; type: functional; conditions: L1210, ip, route intraperitoneal; how it was run: as §4
Mus musculus [21] = experiment: Compound was tested for antitumor activity against human MX-1 mammary tumor xenografts in athymic mice at dose 1.5 mg/kg administered subrenal capsule in experiment 1; type: functional
L1210 [22] = experiment: (§5) Log cell kill at the end of treatment at dose 1 mg/kg administered intraperitoneally; type: functional, Mus musculus; conditions: route intraperitoneal
P388 [23] = experiment: as §5; type: functional, Mus musculus; conditions: route intraperitoneal
Yellow fever virus = experiment: Inhibitory dose of compound required to inhibit cytopathogenic effects of yellow fever virus with asibi strain in vero cells; type: functional; conditions: read-out: ID50 (the source's name)
Human alphaherpesvirus 3 [24] = experiment: Compound was tested for antiviral activity against Varicella-Zoster from human diploid foreskin cells in mono layer culture at 0.1 ug/ml; type: functional; how it was run: as §3
[25] = test system: Vesicular stomatitis virus; experiment: Inhibitory dose of compound required to inhibit cytopathogenic effects of vesicular stomatitis RNA virus with indiana strain in L929 cells; type: functional
L1210 [26] = experiment: Compound was tested for antitumor activity against L1210 leukemia in mouse at dose 1.5 mg/kg administered intracerebrally in experiment 1; type: functional; conditions: L1210, central; how it was run: as §4
Punta Toro virus [27] = experiment: Inhibitory dose of compound required to inhibit cytopathogenic effects of Punta toro virus with adames strain in vero cells; type: functional; conditions: read-out: ID50 (the source's name)
[28] = Ratio of minimum drug concentration to ID50 of the compound (Adames strain); type: ADME; conditions: read-out: Therapeutic index
P388 [29] = experiment: Compound was tested for antitumor activity against P388/ara-C leukemia in mouse at dose 1.5 mg/kg administered intraperitoneally in experiment 1; type: functional; conditions: P388, ip, route intraperitoneal; how it was run: as §4
Human alphaherpesvirus 3 [30] = experiment: Compound was tested for antiviral activity against Varicella-Zoster from human diploid foreskin cells in mono layer culture at 0.32 ug/ml; type: functional; how it was run: as §3
Vero [31] = experiment: Cytotoxicity of compound was determined by reduction in number of viable vero monolayer cells after treatment with 0.01 ug/mL for 4 days; type: functional, Chlorocebus sabaeus; how it was run: as §1
Vero [32] = experiment: Cytotoxicity of compound was determined by reduction in number of viable vero monolayer cells after treatment with 320 ug/mL for 4 days; type: functional, Chlorocebus sabaeus; how it was run: as §1
L1210 [33] = experiment: Compound was tested for antitumor activity against L1210 leukemia in mouse at dose 1 mg/kg administered intracerebrally in experiment 2; type: functional; conditions: L1210, central; how it was run: as §4
Mus musculus [34] = experiment: Compound was tested for antitumor activity against human LOX melanoma tumor xenografts in athymic mice at dose 1 mg/kg administered intraperitoneally in experiment 1; type: functional; conditions: ip, route intraperitoneal
How it was run: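 Athymic mice carrying human LOX melanoma. Drug given ip in saline on a QD1-9 schedule, at several dose levels. Life-span experiment ended on day 30. Read-out is % increase in life span versus untreated tumoured controls, with long-term survivors included.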

L1210 [35] = experiment: Median percent increase in life span of tumored, treated mice relative to tumored, untreated controls after intraperitoneal dose 0.5 mg/kg daily(for every 3 hr); type: functional; conditions: Mus musculus, L1210, ip
Vero [36] = experiment: Cytotoxicity of compound was determined by reduction in number of viable vero monolayer cells after treatment with 0.1 ug/mL for 4 days; type: functional, Chlorocebus sabaeus; how it was run: as §1

With `Nc1ccn([C@@H]2C=C(CO)[C@@H](O)[C@H]2O)c(=O)n1` the Reduction (Vero [1]) was 3%, the Virus rating (Punta Toro virus [2]) was 1.5 and the “Reduction in virus yield” value (Cytomegalovirus [3]) was 2 pfu/ml. For the same compound, the Plaque reduction (Human alphaherpesvirus 3 [4]) was 3%, the “Reduction in virus yield” value (Cytomegalovirus [5]) was 0.8 pfu/ml and the ILS at 1 mg/kg (P388 [6]) was 88%. For the same compound, the ILS at 2 mg/kg (Mus musculus [7]) was 92%, the selectivity ratio [8] was 0.1 and the “Reduction in virus yield” value (Cytomegalovirus [9]) was 1.5 pfu/ml. For the same compound, the Plaque reduction (Human alphaherpesvirus 3 [10]) was 41%, the LCK (M5076 [11]) was -2 and the selectivity ratio [12] was 3.1. The ILS at 0.5 mg/kg (M5076 [13]) was 5%, the Plaque reduction (Human alphaherpesvirus 3 [14]) was 36% and the No. of survivors (L1210 [15]) was 6. The ILS at 1 mg/kg (L1210 [16]) was 83%, the “Reduction in virus yield” value (Cytomegalovirus [17]) was 1.4 pfu/ml and the ILS at 2.25 mg/kg (L1210 [18]) was 125%. The ILS at 1.5 mg/kg (Mus musculus [19]) was -59%, the ILS at 1 mg/kg (L1210 [20]) was 201% and the ILS at 1.5 mg/kg (Mus musculus [21]) was 100%. For the same compound, the LCK (L1210 [22]) was >6 and >5.8, the LCK (P388 [23]) was 0.9 and the IC50 (Yellow fever virus) was 5.05 µg/mL (≈ 21.1 µM). For the same compound, the Plaque reduction (Human alphaherpesvirus 3 [24]) was 21%, the ID50 [25] was 0.57 µg/mL and 0.25 µg/mL and the ILS at 1.5 mg/kg (L1210 [26]) was 45%. It also gave an IC50 (Punta Toro virus [27]) of 1.01 µg/mL (≈ 4.22 µM), a selectivity ratio [28] of 0.3 and an ILS at 1.5 mg/kg (P388 [29]) of 165%. It also gave a Plaque reduction (Human alphaherpesvirus 3 [30]) of 33%, a Reduction (Vero [31]) of 0% and a Reduction (Vero [32]) of 67%. It also gave an ILS at 1 mg/kg (L1210 [33]) of 42%, an ILS at 1 mg/kg (Mus musculus [34]) of 119% and an ILS at 0.5 mg/kg (L1210 [35]) of 116%. For the same compound, the Reduction (Vero [36]) was 50%.

— ChEMBL document CHEMBL1124192, “Cyclopentenylcytosine. A carbocyclic nucleoside with antitumor and antiviral properties” (J Med Chem, 1988)
